Results: paper PMC7224360 (Peptide science (Hoboken, N.J.), 2018)
Entries after “also recorded” stand apart in the source; their conditions may differ.

Experiments:
[1] = Circular dichroism spectropolarimetry in membrane-mimetic solvents; type: physicochemical; details: 75 μM peptide; for CD conformation in SDS: SDS in phosphate buffer; for CD isodichroic point: SDS titration; for CD conformation in phosphate buffer: Na2HPO4/KH2PO4 buffer, pH 7.0; for CD conformation in methanol: methanol (up to 50%)
[2] = NMR secondary structure; type: physicochemical; details: average of representative NMR conformers, SDS micelles
Procedure, shortened: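 Test peptides at 5 mM in 90% H2O/10% D2O, pH 4.5, with perdeuterated SDS (300 mM) added to give a peptide:detergent ratio of 1:60. 1D spectra were recorded at 300–320 K. DQF-COSY, TOCSY and NOESY spectra were acquired, with 340 ms NOESY used for restraints (1.8–2.7, 1.8–3.5 or 1.8–5 Å). CYANA generated 50 structures and the 20 with lowest target function were kept. Structures were energy-minimised and refined with 3JHNHα-derived dihedrals. Secondary shifts are relative to random-coil values.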

[3] = test system: Gαi3 (N18TG2 membranes); assay: [35S]GTPγS binding, antibody-capture SPA, Gαi3, N18TG2 membranes; type: biochemical; details: for [35S]GTPγS binding to Gαi3 compared with IL4: N18TG2 membranes (5 µg protein), peptides up to 100 µM, IL4 100 µM, n=3-5
Procedure, shortened: (§1)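 N18TG2 neuroblastoma membranes (5 µg protein) were incubated with [35S]GTPγS plus WIN55212–2 (1 µM), unphosphorylated IL4 peptide (100 µM) or phosphopeptides (20–100 µM). Captured by SPA with anti-Gαo (n=3–4) or anti-Gαi3 (n=3–5) antibody. Specific binding (CPM) = total minus non-specific. Normalised to mean WIN55212–2 stimulation as 100%. Mean ± SEM; one-way ANOVA with Dunnett's post hoc test.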

[4] = test system: Gαo (N18TG2 membranes); assay: [35S]GTPγS binding, antibody-capture SPA, Gαo, N18TG2 membranes; type: biochemical
Procedure, shortened: as §1

[5] = test system: Gi/o; details: cited from earlier work
[6] = test system: cAMP (Gi/o pathway); Chinese hamster ovary cells without CB1R; details: cited from earlier work
[7] = cited from earlier work
[8] = test system: adenylyl cyclase (AC6) in N18TG2 cells; assay: Inhibition of forskolin-stimulated cAMP accumulation in N18TG2 cells; type: cell-based; details: for Inhibition of cAMP accumulation at 100 µM versus IL4 or IL4pSer402: forskolin 1 µM, peptide 100 µM, n=3
[9] = at reported concentrations, ANOVA, Dunnett's

Molecule: RpSKDLRHAFRSMFPSSE [IL4pSer402]
- CD conformation in 90% TFE [1]: α-Helical conformation
- CD conformation in SDS [1]: α-Helical conformation
- CD isodichroic point [1]: 203 nm
- Lowest TFE concentration inducing helical conformation ([1]; CD): 40 % TFE
- Methanol concentration at which helical conformation is induced ([1]; CD): 50 % methanol
- Distance between Cα carbons of Arg401 and Glu417 [2]: 23.61 Å
- [35S]GTPγS binding to Gαi3 compared with IL4 [3]: not different between IL4 and IL4pSer402

Molecule: Cc1c(C(=O)c2cccc3ccccc23)c2cccc3c2n1[C@H](CN1CCOCC1)CO3 [WIN55212–2, reference compound]
- % over stimulation by WIN55212–2, Go ([4]; WIN55212–2 1 µM, N18TG2 membranes, anti-Gαo SPA, mean ± SEM): 19±2.8%
- Significance of Gαo stimulation versus basal [4, 9]: significantly different from basal
- Significance of Gi3 stimulation by WIN55212–2 versus IL4 ([3]; ANOVA, Dunnett's, **P<0.005): significantly different compared to IL4 in Gi3
- % over stimulation by WIN55212–2, Gi3 ([3]; WIN55212–2 1 µM, N18TG2 membranes, anti-Gαi3 SPA, mean ± SEM): 62.7 ±6.6%
- Significance of Gαi3 stimulation versus basal [3, 9]: significantly different from basal

Molecule: RSKDLRHAFRSMFPSSE [IL4]
- Autonomous G protein activation [5]: can activate G proteins autonomously as a pepducin
- Reduction of cAMP levels ([6]; CB1R-independent): able to reduce cAMP levels in a CB1R-independent manner
- Functional activity in absence of CB1R expression ([6]; Chinese hamster ovary cells without CB1R): still functional
- Distance between Cα carbons of Arg401 and Glu417 [2]: 26 Å
- Conformation of unphosphorylated IL4 in SDS micelles ([7]; SDS micelles, CD and NMR): induced significant helical structure
- CD conformation of unphosphorylated IL4 in aqueous environment ([7]; aqueous): random coil conformation

Molecule: CCCCCCC(C)(C)c1ccc([C@@H]2C[C@H](O)CC[C@H]2CCCO)c(O)c1 [CP55940, reference compound]
- Effect of SR141716 on inhibition of cAMP accumulation by CP55940 ([8]; N18TG2 cells, CP55940 versus CP55940 plus SR141716, **P<0.005): Significant difference was found between CP55940 and CP55940 plus SR141716
- CP55940-inhibited cAMP with versus without bradykinin, significance ([8]; forskolin 1 µM or secretin 30 nM, *P<0.05, **P<0.005, n=3–7): significant difference was found comparing the effect of CP55940 with and without BK

Molecule: RSKDLRHAFRSMFPpSSE [IL4pSer415]
- Inhibition of cAMP accumulation at 100 µM versus IL4 or IL4pSer402 ([8]; N18TG2 cells): inhibited cAMP accumulation to a greater extent than IL4 or IL4pSer402; also recorded: more efficaciously than IL4 and IL4pSer402
- CD conformation in 90% TFE [1]: a slight shift toward helicity was initiated
- CD conformation in phosphate buffer [1]: random coil
- CD conformation in SDS [1]: induction of α-helix in SDS
- CD conformation in TFE [1]: random coil
- CD conformation in methanol [1]: random coil
- Distance between Cα carbons of Arg401 and Glu417 [2]: 21.52 Å
- [35S]GTPγS binding to Gαi3 compared with IL4 [3]: more efficacious than IL4; also recorded: higher efficacy than IL4

Molecule: RSKDLRHAFRpSMFPSSE [IL4pSer411]
- Inhibition of cAMP accumulation at 100 µM versus IL4 or IL4pSer402 ([8]; N18TG2 cells): inhibited cAMP accumulation to a greater extent than IL4 or IL4pSer402; also recorded: more efficaciously than IL4 and IL4pSer402
- CD conformation in phosphate buffer [1]: random coil structure
- CD conformation in SDS [1]: characteristics of α-helical structure
- CD isodichroic point [1]: 203 nm
- CD conformation in TFE [1]: random coil structure
- CD conformation in methanol [1]: random coil structure
- CD negative minimum wavelength in phosphate buffer ([1]; phosphate buffer pH 7.0): 198 nm
- Distance between Cα carbons of Arg401 and Glu417 [2]: 23.68 Å
- Significance of Gαo stimulation versus WIN55212–2 and IL4 ([4]; ANOVA, Dunnett's, ***P<0.0001): significantly different compared to WIN55212–2 and IL4
- [35S]GTPγS binding to Gαo, fold greater than WIN55212–2 or IL4 ([4]; N18TG2 membranes, WIN55212–2 1 µM, IL4 100 µM): 3 fold
- Significance of Gi3 stimulation versus WIN55212–2 (not versus IL4) ([3]; ANOVA, Dunnett's, *P<0.05): significantly different compared to WIN55212–2 but not IL4
- [35S]GTPγS binding to Gαi3 compared with IL4 [3]: more efficacious than IL4

Molecule: CN(C)CCCn1cc(C2=C(c3c[nH]c4ccccc34)C(=O)NC2=O)c2ccccc21 [bisindolylmaleimide 1, reference compound]
- Effect of PKC inhibitor on bradykinin augmentation of CP55940 response ([8]; N18TG2 cells, bisindolylmaleimide I 100 nM, bradykinin 100 nM, Fig. 7C): reversed by the PKC inhibitor
